Measured values as given in ChEMBL document CHEMBL2040727, “Substituted thiazoles VI. Synthesis and antitumor activity of new 2-acetamido- and 2 or 3-propanamido-thiazole analogs” (2012).

Assays:
Type in all cases: functional
OVCAR-4 = assay: Growth inhibition of human OVCAR4 cells at 10 uM after 48 hrs by coulter counter analysis; conditions: OVCAR-4, 48 h, read-out: GI
Method in brief: (§1)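 Single-dose NCI 60-line panel screen of test compounds. Cells grown in RPMI 1640 with 10% FBS. Compounds dissolved in DMSO, then diluted in phosphate buffer saline (final DMSO below 1%). Wells run in duplicate at 6 × 10⁴ cells/ml. Controls held PBS and DMSO at matching dilutions. Incubation 48 h at 37 °C under humidified 5% CO2. Cells diluted tenfold in saline and counted by Coulter counter. Percent growth inhibition taken from mean-graph of treated-cell growth.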

SK-MEL-2 = assay: Growth inhibition of human SK-MEL-2 cells at 10 uM after 48 hrs by coulter counter analysis; conditions: SK-MEL-2, 48 h, read-out: GI; method in brief: as §1
SNB-19 = assay: Growth inhibition of human SNB19 cells at 10 uM after 48 hrs by coulter counter analysis; conditions: SNB-19, 48 h, read-out: GI; method in brief: as §1
MOLT-4 = assay: Growth inhibition of human MOLT4 cells at 10 uM after 48 hrs by coulter counter analysis; conditions: MOLT-4, 48 h, read-out: GI; method in brief: as §1
HL-60(TB) = assay: Growth inhibition of human HL-60(TB) cells at 10 uM after 48 hrs by coulter counter analysis; conditions: HL-60, 48 h, read-out: GI
Method in brief: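 Cells grown in RPMI 1640 with 10% FBS. Compound was dissolved in DMSO and diluted in PBS (under 1% DMSO final), then added in duplicate wells to culture at 6 × 10⁴ cells/ml. PBS/DMSO vehicle controls were included. Incubated at 37 °C, humidified 5% CO₂, for 48 h. Cells were diluted 10-fold in saline and Coulter-counted. Single-dose NCI-60 screen, read as percent growth inhibition.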

NCI-H522 = assay: Growth inhibition of human NCI-H522 cells at 10 uM after 48 hrs by coulter counter analysis; conditions: NCI-H522, 48 h, read-out: GI; method in brief: as §1
IGROV-1 = assay: Growth inhibition of human IGROV1 cells at 10 uM after 48 hrs by coulter counter analysis; conditions: IGROV-1, 48 h, read-out: GI; method in brief: as §1
UACC-257 = assay: Growth inhibition of human UACC257 cells at 10 uM after 48 hrs by coulter counter analysis; conditions: UACC-257, 48 h, read-out: GI
Method in brief: (§2)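 Single-dose screen in the NCI 60 cell line panel. Cells grown in RPMI 1640 with 10% FBS. Compounds dissolved in DMSO and diluted in phosphate buffered saline, final DMSO under 1%. Duplicate wells seeded from culture at 6 × 10⁴ cells/ml. Incubated 48 h at 37 °C, humidified, 5% CO2. Cells diluted tenfold in saline and Coulter-counted. Percent growth inhibition computed against PBS/DMSO controls.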

MDA-MB-435 = assay: Growth inhibition of human MDA-MB-435 cells at 10 uM after 48 hrs by coulter counter analysis; conditions: MDA-MB-435, 48 h, read-out: GI; method in brief: as §1
HCT-15 = assay: Growth inhibition of human HCT15 cells at 10 uM after 48 hrs by coulter counter analysis; conditions: HCT-15, 48 h, read-out: GI; method in brief: as §1
SK-OV-3 = assay: Growth inhibition of human SKOV3 cells at 10 uM after 48 hrs by coulter counter analysis; conditions: SK-OV-3, 48 h, read-out: GI; method in brief: as §1
Malme-3M = assay: Growth inhibition of human MALME-3M cells at 10 uM after 48 hrs by coulter counter analysis; conditions: read-out: GI; method in brief: as §1
TK-10 = assay: Growth inhibition of human TK10 cells at 10 uM after 48 hrs by coulter counter analysis; conditions: TK-10, 48 h, read-out: GI; method in brief: as §2
SF-268 = assay: Growth inhibition of human SF268 cells at 10 uM after 48 hrs by coulter counter analysis; conditions: SF-268, 48 h, read-out: GI; method in brief: as §1
LOX IMVI = assay: Growth inhibition of human LOXIMVI cells at 10 uM after 48 hrs by coulter counter analysis; conditions: read-out: GI; method in brief: as §1
MCF7 = assay: Growth inhibition of human MCF7 cells at 10 uM after 48 hrs by coulter counter analysis; conditions: MCF7, 48 h, read-out: GI; method in brief: as §1
SF-539 = assay: Growth inhibition of human SF539 cells at 10 uM after 48 hrs by coulter counter analysis; conditions: SF-539, 48 h, read-out: GI; method in brief: as §1
M14 = assay: Growth inhibition of human M14 cells at 10 uM after 48 hrs by coulter counter analysis; conditions: M14, 48 h, read-out: GI; method in brief: as §1
UACC-62 = assay: Growth inhibition of human UACC62 cells at 10 uM after 48 hrs by coulter counter analysis; conditions: UACC-62, 48 h, read-out: GI; method in brief: as §2
A498 = assay: Growth inhibition of human A498 cells at 10 uM after 48 hrs by coulter counter analysis; conditions: A498, 48 h, read-out: GI; method in brief: as §1
[1] = Growth inhibition of human Hs 578T cells at 10 uM after 48 hrs by coulter counter analysis; conditions: read-out: GI; method in brief: as §1
HCC 2998 = assay: Growth inhibition of human HCC2998 cells at 10 uM after 48 hrs by coulter counter analysis; conditions: HCC 2998, 48 h, read-out: GI; method in brief: as §1
RXF 393 = assay: Growth inhibition of human RXF393 cells at 10 uM after 48 hrs by coulter counter analysis; conditions: RXF 393, 48 h, read-out: GI; method in brief: as §1
COLO 205 = assay: Growth inhibition of human COLO205 cells at 10 uM after 48 hrs by coulter counter analysis; conditions: COLO 205, 48 h, read-out: GI; method in brief: as §1

Measured: inhibition of growth at 10 µM

CC(C(=O)Nc1nccs1)N1CCN(c2ccccc2)CC1 (stereo unspecified)
< 10%: all assays above

Cc1csc(NC(=O)C(C)N2CCN(c3ccccc3)CC2)n1 (stereo unspecified)
< 10%: all assays above

CCOC(=O)c1sc(NC(=O)C(C)N(CC)CC)nc1C (stereo unspecified)
< 10%: all assays above

CCOC(=O)c1sc(NC(=O)C(C)N2CCCCC2)nc1C (stereo unspecified)
< 10%: all assays above
